Assay results from ChEMBL document CHEMBL1129331, “Synthesis and physicochemical, biological, and pharmacological properties of new bile acids amidated with cyclic amino acids” (J Med Chem, 1996).
In brackets after ≈: the same amount, converted by molar mass.

What was measured:
[1] = test system: Rattus norvegicus; assay: Secretion of Bile acids in Bile Fistula rats after the iv administration of compound, expressed as the residual secretion rate; format: ADME, organism-based; conditions: in vivo
Method in brief: (§1)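 Male Sprague-Dawley rats (300-330 g), urethane-anesthetized, bile duct cannulated. After 1 h baseline, sodium salt infused via femoral vein at 10 μmol/min/kg for 1 h; bile collected at 15-min intervals for 3 h. Flow measured gravimetrically; bile acids, cholesterol and phospholipid measured enzymatically. Smax and Tmax read from secretion-time plots; Rs is the rate at hour 3. Mean ± SD, n=6.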

[2] = test system: Rattus norvegicus; assay: Secretion of cholesterol in Bile Fistula rats after the iv administration of compound, expressed as the residual secretion rate; format: ADME, organism-based; conditions: in vivo; method in brief: as §1
[3] = test system: Rattus norvegicus; assay: Secretion of phospholipid in Bile Fistula rats after the iv administration of compound, expressed as the residual secretion rate; format: ADME, organism-based; conditions: in vivo
Method in brief: (§2)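 Anaesthetised (ethyl carbamate) male Sprague-Dawley rats, 300-330 g, bile duct cannulated; after 1 h baseline, bile acid sodium salts infused via femoral vein at 10 μmol/min/kg for 1 h. Bile collected 3 h at 15 min intervals; flow gravimetric; BA, cholesterol, phospholipid by enzymatic assays. Smax, Tmax from secretion-vs-time plots; Rs = rate at third hour. n=6, mean ± SD.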

[4] = Water solubility was determined; format: ADME; conditions: read-out: WS
Method in brief: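 Protonated form; measured on saturated solutions at pH 1.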

[5] = test system: Rattus norvegicus; assay: Alkaline phosphatase in Bile Fistula rats after iv coinfusion of TCDCA and compound.; format: ADME, organism-based; conditions: in vivo
Method in brief: (§3)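 Bile fistula Sprague-Dawley rats (200-250 g). TCDCA and test bile acid given as sodium salts, coinfused via jugular vein, each at 8 μmol/min/kg for 1 h. Bile collected at 30-min intervals for 3 h. Calcium, ALP and LDH in bile measured enzymatically; bile acid composition by HPLC (65% methanol, 15 mM ammonium acetate, pH 5.4). Mean ± SD.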

[6] = test system: Rattus norvegicus; assay: Lactate dehydrogenase in Bile Fistula rats after iv coinfusion of TCDCA and compound.; format: ADME, organism-based; conditions: in vivo; method in brief: as §3
[7] = Critical Micellar concentration was determined; format: ADME
Method in brief: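 Measured in water from surface tension, using the maximum bubble-pressure method.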

[8] = test system: Rattus norvegicus; assay: Bile flow in Bile Fistula rats after iv coinfusion of TCDCA and compound.; format: ADME, organism-based; conditions: in vivo; method in brief: as §3
[9] = test system: Rattus norvegicus; assay: Calcium output in Bile Fistula rats after iv coinfusion of TCDCA and compound.; format: ADME, organism-based; conditions: in vivo; method in brief: as §3
[10] = test system: Rattus norvegicus; assay: Maximum biliary secretion rate of TCDCA after iv coinfusion in Bile fistula rats.; format: ADME, organism-based; conditions: in vivo; method in brief: as §3
[11] = test system: Rattus norvegicus; assay: Maximum biliary secretion rate of bile acids after iv coinfusion in Bile fistula rats.; format: ADME, organism-based; conditions: in vivo; method in brief: as §3
[12] = test system: Rattus norvegicus; assay: Secretion of Bile acids in Bile Fistula rats after the iv administration of compound, expressed as the maximum secretion rate; format: ADME, organism-based; conditions: in vivo; method in brief: as §2
[13] = test system: Rattus norvegicus; assay: Secretion of Bile in Bile Fistula rats after the iv administration of compound, expressed as the maximum secretion rate; format: ADME, organism-based; conditions: in vivo; method in brief: as §1
[14] = test system: Rattus norvegicus; assay: Secretion of cholesterol in Bile Fistula rats after the iv administration of compound, expressed as the maximum secretion rate; format: ADME, organism-based; conditions: in vivo; method in brief: as §2
[15] = test system: Rattus norvegicus; assay: Secretion of phospholipid in Bile Fistula rats after the iv administration of compound, expressed as the maximum secretion rate; format: ADME, organism-based; conditions: in vivo; method in brief: as §2
[16] = Relative lipophilicity was determined; format: physicochemical; conditions: C-18 reverse phase HPLC
Method in brief: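 C-18 reverse-phase HPLC run isocratically at 0.9 mL/min. Mobile phase 65% (v/v) aqueous methanol with 2 mM ammonium acetate, pH 7, so that all bile acids are fully ionized.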

[17] = test system: cholylglycine hydrolase; assay: (§4) The compound was incubated with cholylglycine hydrolase and tested for determining the stability towards C-24 Deamination; format: ADME; conditions: cholylglycine hydrolase
[18] = The compound was incubated with human stools and tested for determining the stability towards 7-dehydroxylation; format: ADME, organism-based
Method in brief: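 Homogenized fresh human stool (500 mg) in 5 mL chopped meat-glucose medium; bile acid added at 0.05 mM final; 37 °C. Sampled at 0–72 h and stopped with 30% KOH. Bile acids recovered by C-18 solid-phase extraction, then analyzed by TLC and by HPLC with 75% methanol/15 mM ammonium acetate, pH 5.4.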

[19] = Partition coefficient (logP); format: physicochemical; conditions: octanol/water
Method in brief: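 Octanol/water partition coefficient of the protonated species, calculated rather than measured.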

[20] = Acidity constant was determined; format: ADME
[21] = Critical micellar pH was determined
Method in brief: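 20 mL of 50 mM bile salt solution titrated with 0.1 M HCl. CMpH is taken as the pH at which precipitate of the protonated form is first seen by turbidity at 500 nm. Confirmed by back-titration with 0.1 M NaOH until the suspension clears.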

[22] = test system: Rattus norvegicus; assay: Secretion of Bile in Bile Fistula rats after the iv administration of compound, expressed as the residual secretion rate; format: ADME, organism-based; conditions: in vivo; method in brief: as §2
[23] = as §4; format: ADME

CC(CCC(=O)NCC(=O)O)C1CC[C@H]2[C@@H]3[C@H](O)CC4C[C@H](O)CCC4(C)[C@H]3CCC12C (stereo partly drawn)
Rs [1]: 0.8 µM/min/kg
Rs [2]: 18 nM/min/kg
Rs [3]: 0.1 µM/min/kg
solubility [4]: 8 µM (≈ 3.6 µg/mL)
[ALP]max [5]: 150 IU/L
[LDH]max [6]: 37 UI l-1
CMC [7]: 12 mM
Smax [8]: 63 µL/min/kg
Smax [9]: 0.22 µM/min/kg
Smax [10]: 3.13 µM/min/kg
Smax [11]: 3.33 µM/min/kg
Smax [12]: 6.1 µM/min/kg
Smax [13]: 77 µL/min/kg
Smax [14]: 51 nM/min/kg
Smax [15]: 0.23 µM/min/kg
rK [16]: 0.85
half-life [17]: 240 min
half-life [18]: 120 min
logP [19]: 3.53
pKa [20]: 3.9
CMpH [21]: 7.1
Rs [22]: 45 µL/min/kg

C[C@H](CCC(=O)NCCS(=O)(=O)O)[C@H]1CC[C@H]2[C@@H]3C[C@H](O)C4C[C@H](O)CC[C@]4(C)[C@H]3CC[C@]12C (stereo in doubt; form 1)
T1/2 [23]: 4 h
